Data set [1] concerns the target Prothrombin (Homo sapiens, UniProt P00734). Kind of data set: Inhibitory activity against thrombin. The method, boiled down: (§1)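 Chromogenic assay at room temperature in pH 8.4 buffer (0.1 M Tris, 0.2 M NaCl, 0.1% PEG-6000, 0.02% Tween20). For fXa, 4.5 nM enzyme with 200 μM S-2222; for thrombin, 1.1 nM enzyme with 100 μM S-2238 (final). Inhibitor and enzyme preincubated 10 min, then substrate added. p-Nitroaniline release read at 405 nm for 16 min. IC50 taken from initial velocities; apparent Ki scaled from IC50 ratios against a standard inhibitor's Ki from a double reciprocal plot.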

Data set [2] has as its target Coagulation factor X (Homo sapiens, UniProt P00742). Put plainly: Inhibitory activity against Coagulation factor X (fXa). A digest of the protocol:
as §1

In data set [3] the target is Thrombin and coagulation factor X (Homo sapiens) (UniProt P00734+P00742). Put plainly: Selectivity for factor Xa (fXa) versus thrombin. In kind it is protein assay.
Sequence of Thrombin and coagulation factor X (Homo sapiens) (P00742 whole entry, looked up, other chains not shown): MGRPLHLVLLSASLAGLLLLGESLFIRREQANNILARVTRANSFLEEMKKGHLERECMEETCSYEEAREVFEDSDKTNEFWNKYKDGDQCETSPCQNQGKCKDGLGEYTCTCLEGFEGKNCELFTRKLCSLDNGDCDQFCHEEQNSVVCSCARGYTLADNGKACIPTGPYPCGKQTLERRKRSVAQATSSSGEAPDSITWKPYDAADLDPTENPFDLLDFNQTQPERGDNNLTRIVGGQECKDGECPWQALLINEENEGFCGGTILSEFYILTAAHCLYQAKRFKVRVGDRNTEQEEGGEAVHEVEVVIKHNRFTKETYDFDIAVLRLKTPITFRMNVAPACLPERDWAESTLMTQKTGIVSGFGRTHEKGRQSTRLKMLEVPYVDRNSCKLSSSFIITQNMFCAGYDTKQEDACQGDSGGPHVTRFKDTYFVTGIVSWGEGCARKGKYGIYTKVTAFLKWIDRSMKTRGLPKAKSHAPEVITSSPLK
Data set [4] in a line: Oral bioavailability. In kind it is ADME, organism-based. The settings on record: eutheria, in vivo. A digest of the protocol: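 Overnight-fasted male cynomolgus monkeys received 10 mg/kg orally by gastric tube, or 0.3 or 1.0 mg/kg intravenously. Saphenous vein blood was drawn into trisodium citrate before dosing and at several times up to 24 h. Plasma drug levels were measured by HPLC.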

For data set [5], the species on record is Homo sapiens. Kind of data set: Concentration required to double the prothrombin time(PT) in human plasma was determined. In kind it is functional.
The test system of data set [6] is Monkey. Put plainly: Concentration required to double the prothrombin time (PT) in plasma of cynomolgus monkey.

Bounds are passed on as bounds.

Sequence of Coagulation factor X (P00742 41-179 limits assumed): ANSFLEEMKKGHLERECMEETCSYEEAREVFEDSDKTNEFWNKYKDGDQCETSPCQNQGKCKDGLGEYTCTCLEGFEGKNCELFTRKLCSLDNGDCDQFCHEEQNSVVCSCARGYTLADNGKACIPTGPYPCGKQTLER
Sequence of Coagulation factor X (P00742 235-488 limits assumed): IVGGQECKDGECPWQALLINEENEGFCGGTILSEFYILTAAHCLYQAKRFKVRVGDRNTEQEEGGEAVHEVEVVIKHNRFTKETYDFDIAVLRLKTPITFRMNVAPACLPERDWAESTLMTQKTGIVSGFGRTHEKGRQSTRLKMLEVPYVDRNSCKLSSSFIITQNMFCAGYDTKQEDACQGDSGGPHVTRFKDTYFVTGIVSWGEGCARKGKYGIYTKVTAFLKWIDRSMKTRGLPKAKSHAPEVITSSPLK

`N=C(N)c1ccc(CC(=O)C(=O)O)c(OCCNC(=O)C2CCN(c3ccncc3)CC2)c1`: the inhibitory constant (Ki) in data set [1] amounted to 140 µM; in data set [2], 0.021 µM. Further, the Ratio in data set [3] worked out at 6700. Moreover, the bioavailability in data set [4] is 12%. The PT in data set [5] and in data set [6] was 0.22 µM throughout.
For the molecule `N=C(N)c1ccc(C(=O)NCCOc2cccc(C(=N)N)c2)cc1`, the results for the inhibitory constant (Ki) in data set [1] and in data set [2] were 710 µM and 0.22 µM, respectively. Further, in data set [3], the Ratio came to 3200.
For `CC(=N)N1CCC(Oc2ccc(C(=O)NCCOc3cc(C(=N)N)ccc3CCC(=O)O)cc2)CC1` the same measures were over 1500 µM, 0.033 µM and over 45000.
Turning to `CC(=N)N1CCC(Oc2ccc(C(=O)NCCOc3cc(C(=N)N)ccc3CC(=O)C(=O)O)cc2)CC1`, the Ki in data set [1] came to 53 µM; in data set [2], 0.02 µM. In addition, in data set [3], the Ratio is 2700. Further, the PT in data set [5] stood at 0.2 µM; in data set [6], 0.12 µM.
On to `N=C(N)c1cccc(OCCNC(=O)c2ccc(C(=O)N3CCCC3)cc2)c1`, for which the Ki in data set [1] amounted to 110 µM; in data set [2], 0.02 µM. Further, the Ratio in data set [3] worked out at 5500.
The like results for `N=C(N)c1ccc(C(=O)NCCOc2cc(C(=N)N)ccc2CC(=O)C(=O)O)cc1` were, in that order, 38 µM, 0.026 µM and 1500.
In the case of `CC(=N)N1CCC(Oc2ccc(C(=O)N[C@@H](COc3cc(C(=N)N)ccc3CC(=O)C(=O)O)CC(=O)O)cc2)CC1`, the inhibition constant (Ki) in data set [1] worked out at 540 µM; in data set [2], 0.011 µM. The Ratio in data set [3] is 49000. For the same molecule, the bioavailability in data set [4] was determined as 12%. Also, the PT in data set [5] and in data set [6] was 0.38 µM each time.
With `N=C(N)c1ccc(CC(=O)C(=O)O)c(OCCNC(=O)c2ccc(C(=O)N3CCCC3)cc2)c1`, the Ki in data set [1] is 24 µM; in data set [2], 0.003 µM. Also, the Ratio in data set [3] amounted to 8000.
In the case of `N=C(N)c1ccc(CCC(=O)O)c(OCCNC(=O)C2CCN(c3ccncc3)CC2)c1`, the Ki in data set [1] was over 1500 µM; in data set [2] it was 0.043 µM. In data set [3], the Ratio was over 35000. Besides, the bioavailability in data set [4] was 6%. The PT in data set [5] was 0.42 µM; in data set [6], 0.7 µM.
In the case of `N=C(N)c1ccc(C(=O)N[C@H](COc2cccc(C(=N)N)c2)CC(=O)O)cc1`, the inhibition constant Ki in data set [1] is over 1500 µM; in data set [2], 0.17 µM. Further, the Ratio in data set [3] is over 8800.
Take `N=C(N)c1ccc(C(=O)N[C@@H](COc2cccc(C(=N)N)c2)CC(=O)O)cc1`: the Ki is over 1500 µM in data set [1] and 0.028 µM in data set [2]. The Ratio in data set [3] was over 54000.
For `N=C(N)c1cccc(OCCNC(=O)c2ccccc2)c1` the same measures were 800 µM, 2.8 µM and 290.
On to `N=C(N)c1ccc(CC(=O)C(=O)O)c(OC[C@@H](CC(=O)O)NC(=O)C2CCN(c3ccncc3)CC2)c1`, for which the inhibition constant (Ki) in data set [1] came to 680 µM; in data set [2] it was 0.018 µM. Moreover, the Ratio in data set [3] stood at 38000.
For `N=C(N)c1cccc(OCCNC(=O)C2CCN(c3ccncc3)CC2)c1`, the Ki in data set [1] was found to be 1000 µM; in data set [2], 0.29 µM. For the same molecule, in data set [3], the Ratio is 3500.
For `CC(=N)N1CCC(Oc2ccc(C(=O)NCCOc3cccc(C(=N)N)c3)cc2)CC1` the same measures were 440 µM, 0.17 µM and 2600.

For the origin of these results see ChEMBL document CHEMBL1145031, “Rational design, synthesis, and structure-activity relationships of novel factor Xa inhibitors: (2-substituted-4-amidinophenyl)pyruvic and -propionic acids” (J Med Chem, 2003).
